{"source": "paper PMC5485308", "about": "(Molecular Metabolism, 2017)", "molecules": {"B1": {"name": "recombinant bovine chymotrypsin-like elastase family member 2A: commercial protease (3.4.21.71) from MyBioSource (protein, UniProt Q29461 29-269, looked up)", "Chymotrypsin-like elastase …": "VVGGEDARPNSWPWQVSLQYSSSGQWRHTCGGSLIEQNWVLTAAHCISSSRTYRVVVGRQSLSTVESGSLTIAVSKSVIHEKWNSNQLAQGNDIALLKLASSVPLTDKIQLGCLPAAGTILPNNYVCYVTGWGRLQSNGALPDILQQGKLLVVDYATCSNPSWWGSTVKTNMICAGGDGVTSSCNGDSGGPLNCQAANRQWQVHGIVSFGSSLGCNYYRKPSVFTRVSNYNDWISSVIENN"}, "B2": {"name": "recombinant rat carboxypeptidase A1: commercial protease (3.4.17.1) from MyBioSource (protein, UniProt P00731 111-419, looked up)", "Carboxypeptidase A1": "ALSTDSFNYATYHTLDEIYEFMDLLVAEHPQLVSKIQIGNTFEGRPIHVLKFSTGGTNRPAIWIDTGIHSREWVTQASGVWFAKKITKDYGQDPTFTAVLDNMDIFLEIVTNPDGFAYTHKTNRMWRKTRSHTQGSLCVGVDPNRNWDAGFGMAGASSNPCSETYRGKFPNSEVEVKSIVDFVTSHGNIKAFISIHSYSQLLLYPYGYTSEPAPDQAELDQLAKSAVTALTSLHGTKFKYGSIIDTIYQASGSTIDWTYSQGIKYSFTFELRDTGLRGFLLPASQIIPTAEETWLALLTIMDHTVKHPY"}, "B3": {"name": "recombinant mouse chymotrypsin-like elastase family member 3B: commercial protease (3.4.21.70) from MyBioSource (protein, UniProt Q9CQ52 28-269, looked up)", "Chymotrypsin-like elastase …": "VVNGEEAVPHSWPWQVSLQYEKDGSFHHTCGGSLITPDWVLTAGHCISTSRTYQVVLGEHERGVEEGQEQVIPINAGDLFVHPKWNSMCVSCGNDIALVKLSRSAQLGDAVQLACLPPAGEILPNGAPCYISGWGRLSTNGPLPDKLQQALLPVVDYEHCSRWNWWGLSVKTTMVCAGGDIQSGCNGDSGGPLNCPADNGTWQVHGVTSFVSSLGCNTLRKPTVFTRVSAFIDWIEETIANN"}}, "key": {"[1]": {"molecular_target": "T1, carboxypeptidase A1 (CBPA1) (Homo sapiens, UniProt P15085)", "T1 sequence (P15085 111-419)": "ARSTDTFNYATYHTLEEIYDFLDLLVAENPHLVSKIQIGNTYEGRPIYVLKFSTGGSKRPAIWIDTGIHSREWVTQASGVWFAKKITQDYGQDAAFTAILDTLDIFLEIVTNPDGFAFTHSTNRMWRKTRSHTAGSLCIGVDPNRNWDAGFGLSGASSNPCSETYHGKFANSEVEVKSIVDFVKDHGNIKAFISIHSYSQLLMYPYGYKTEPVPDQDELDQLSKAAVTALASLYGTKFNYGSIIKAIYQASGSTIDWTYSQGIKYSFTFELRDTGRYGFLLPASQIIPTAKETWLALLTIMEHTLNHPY", "assay_type": "in vitro ADME", "conditions": "for extent of degradation by CBPA1: purified CBPA1, PBS pH 7.3, 37 °C, 60 min, RP-HPLC UV 215 nm", "procedure,_shortened": "(§1)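 Purified human fecal enzyme (3.4 µL of 0.8 mg/mL) was incubated with 33-, 19- or 13-mer gliadin peptide (4.7 µL of 60 µM) in PBS pH 7.3 (40 µL total) at 37 °C for 60 min (also 24 h). Reactions were stopped by boiling for 10 min, then filtered. Read-out: C18 RP-HPLC, 0.1% TFA water-to-acetonitrile gradient over 20 min, UV 215 nm. Controls: enzyme boiled 15 min; peptide alone.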"}, "[2]": {"test": "Peptide hydrolysis by fecal protein extracts of celiac disease", "assay_type": "in vitro ADME, human", "conditions": "for extent of degradation by CD fecal samples, 24 h: fecal extracts of CD patients, 24-h incubation (not shown)", "procedure,_shortened": "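Stools from treated celiac patients (Marsh III at diagnosis, gluten-free diet, no antibiotics for a month) were stored at −80 °C. They were homogenized in 10 mM Tris-HCl pH 7.5, and the 35–65% ammonium sulfate fraction was desalted. Extract (3.4 µL of 0.8 mg/mL) plus peptide (4.7 µL of 60 µM) in PBS pH 7.3 ran 60 min or 24 h at 37 °C. Read-out: C18 RP-HPLC, UV 215 nm.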"}, "Elastase 2A (CEL2A)": {"molecular_target": "T2, Elastase 2A (CEL2A) (Homo sapiens, UniProt P08217)", "T2 sequence (P08217 29-269)": "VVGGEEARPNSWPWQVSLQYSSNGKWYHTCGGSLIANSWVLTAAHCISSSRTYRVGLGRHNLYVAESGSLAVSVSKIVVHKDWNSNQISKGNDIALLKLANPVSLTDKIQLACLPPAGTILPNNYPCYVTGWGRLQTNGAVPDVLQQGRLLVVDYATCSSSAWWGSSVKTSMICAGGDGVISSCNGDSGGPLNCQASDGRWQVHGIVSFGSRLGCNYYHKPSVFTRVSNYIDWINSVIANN", "test": "33-mer, 19-mer and 13-mer hydrolysis by purified human fecal elastase 2A", "assay_type": "in vitro ADME", "conditions": "for extent of degradation by CEL2A: PBS pH 7.3, 37 °C, 60 min, RP-HPLC UV 215 nm", "procedure,_shortened": "as §1"}, "gluten and gliadin": {"system": "gluten and gliadin", "test": "Glutenase and gliadinase activity of commercial proteases", "assay_type": "biochemical", "conditions": "bioassay on MCG-1 gluten agar plates and gliadin zymography"}, "CEL2A, CBPA1, and CEL3B": {"system": "CEL2A, CBPA1, and CEL3B", "test": "33-mer hydrolysis with CEL2A, CBPA1 and CEL3B added together", "assay_type": "in vitro ADME, human", "conditions": "CBPA1 and CEL3B added simultaneously or sequentially, 60 min (not shown)"}, "Elastase 3B (CEL3B)": {"molecular_target": "T3, Elastase 3B (CEL3B) (Homo sapiens, UniProt P08861)", "T3 sequence (P08861 29-270)": "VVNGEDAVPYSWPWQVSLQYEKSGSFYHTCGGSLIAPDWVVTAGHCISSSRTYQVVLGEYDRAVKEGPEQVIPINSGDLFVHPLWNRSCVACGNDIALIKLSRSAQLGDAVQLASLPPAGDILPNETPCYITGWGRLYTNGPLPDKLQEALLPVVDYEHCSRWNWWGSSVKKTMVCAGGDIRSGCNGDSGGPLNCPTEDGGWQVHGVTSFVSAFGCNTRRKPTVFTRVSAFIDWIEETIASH", "test": "33-mer, 19-mer and 13-mer hydrolysis by purified human fecal elastase 3B", "assay_type": "in vitro ADME", "procedure,_shortened": "as §1"}, "[3]": {"conditions": "37 °C, 24-h incubation (not shown)"}}, "note": "Ends that are not written are not given here.", "data": [{"molecule": "LGQQQPFPPQQPY [13-mer]", "values": [{"measurement": "extent of degradation by CBPA1", "setting": "[1]", "result": "fully degraded"}, {"measurement": "extent of degradation by CD fecal samples, 24 h", "setting": "[2]", "result": "completely degraded"}, {"measurement": "extent of degradation by CEL2A", "setting": "Elastase 2A (CEL2A)", "result": "fully degraded"}]}, {"molecule": "LGQQQPFPPQQPYPQPQPF [19-mer]", "values": [{"measurement": "extent of degradation by CBPA1", "setting": "[1]", "result": "fully degraded"}, {"measurement": "extent of degradation by CD fecal samples, 24 h", "setting": "[2]", "result": "completely degraded"}, {"measurement": "extent of degradation by CEL2A", "setting": "Elastase 2A (CEL2A)", "result": "fully degraded"}]}, {"molecule": "porcine elastase: commercial protease (3.4.21.36) from Sigma", "values": [{"measurement": "hydrolytic activity against gluten and gliadin", "setting": "gluten and gliadin", "result": "showed hydrolytic activity"}]}, {"molecule": "LQLQPFPQPQLPYPQPQLPYPQPQLPYPQPQPF [33-mer]", "values": [{"measurement": "extent of degradation by CBPA1 after 24 h", "setting": "[1]; purified CBPA1, 37 °C, 24-h incubation (not shown)", "result": "not completely degraded"}, {"measurement": "extent of degradation by CBPA1", "setting": "[1]", "result": "not completely degraded"}, {"measurement": "degradation in CD patients relative to NCD samples (higher by)", "setting": "[2]; fecal extracts of CD patients versus NCD volunteers, 37 °C, 60 min, HPLC", "result": 37, "unit": "%"}, {"measurement": "extent of degradation by CD fecal samples, 24 h", "setting": "[2]", "result": "incomplete"}, {"measurement": "change of degradation when all 3 enzymes are added", "setting": "CEL2A, CBPA1, and CEL3B", "result": "did not increase"}, {"measurement": "extent of degradation by CEL3B after 24 h", "setting": "Elastase 3B (CEL3B); [3]", "result": "not completely degraded"}, {"measurement": "extent of degradation by CEL3B", "setting": "Elastase 3B (CEL3B); PBS pH 7.3, 37 °C, 60 min, RP-HPLC UV 215 nm", "result": "not completely degraded"}, {"measurement": "extent of degradation by CEL2A after 24 h", "setting": "Elastase 2A (CEL2A); [3]", "result": "not completely degraded"}, {"measurement": "extent of degradation by CEL2A", "setting": "Elastase 2A (CEL2A)", "result": "not completely degraded"}]}, {"molecule": "B1", "values": [{"measurement": "hydrolytic activity against gluten and gliadin", "setting": "gluten and gliadin", "result": "showed hydrolytic activity"}]}, {"molecule": "B2", "values": [{"measurement": "hydrolytic activity against gluten and gliadin", "setting": "gluten and gliadin", "result": "showed hydrolytic activity"}]}, {"molecule": "B3", "values": [{"measurement": "hydrolytic activity against gluten and gliadin", "setting": "gluten and gliadin", "result": "showed hydrolytic activity"}]}]}
